Test results: ChEMBL document CHEMBL1131215, “Anhydrolide macrolides. 1. Synthesis and antibacterial activity of 2,3-anhydro-6-O-methyl 11,12-carbamate erythromycin A analogues” (1998)
≈ marks a conversion by molar mass, not a printed value.

How the values were obtained:
Type in all cases: functional
Staphylococcus aureus [1] = assay: In vitro antibacterial activity against 6538P strain of Staphylococcus aureus
Method in brief: (§1)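 MIC determined by standard agar dilution; values in μg/mL.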

Haemophilus influenzae = assay: In vitro antibacterial activity against DILL strain of Haemophilus influenzae.; method in brief: as §1
Streptococcus pneumoniae [2] = assay: In vitro antibacterial activity against 5979 strain of Streptococcus pneumoniae; method in brief: as §1
Streptococcus pneumoniae [3] = assay: In vitro antibacterial activity against 5649 strain of Streptococcus pneumoniae; conditions: Streptococcus pneumoniae; method in brief: as §1
Streptococcus pyogenes [4] = assay: In vitro antibacterial activity against 930 strain of Streptococcus pyogenes; conditions: Streptococcus pyogenes; method in brief: as §1
Mus musculus [5] = assay: Effective dose when administered orally in mice infected with Staphylococcus aureus NCTC-10649M.; conditions: po
Method in brief: (§2)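 Mice infected intraperitoneally with 1000 × LD₅₀ (S. aureus) or […] × LD₅₀ (S. pneumoniae). Compound given orally (po) or subcutaneously (sc) at 1 and 5 h post-infection. ED₅₀ expressed in mg/kg/day with 95% confidence interval.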

Streptococcus pneumoniae [6] = assay: In vivo antibacterial activity in mice infected with Streptococcus pneumoniae ATCC 6303
Staphylococcus aureus [7] = assay: In vitro antibacterial activity against A5177 strain of Staphylococcus aureus; conditions: Staphylococcus aureus; method in brief: as §1
Staphylococcus aureus [8] = assay: In vivo antibacterial activity in mice infected with Staphylococcus aureus NCTC-10649M.
[9] = In vitro antibacterial activity against A-5278 strain of Staphylococcus aureus; conditions: Staphylococcus aureus; method in brief: as §1
Streptococcus pyogenes [10] = assay: In vitro antibacterial activity against PIU 2548 strain of Streptococcus pyogenes; method in brief: as §1
Mus musculus [11] = assay: Effective dose when administered orally in mice infected with Streptococcus pneumoniae ATCC 6303; conditions: po; method in brief: as §2
Streptococcus pneumoniae [12] = assay: In vitro antibacterial activity against ATCC 6303 strain of Streptococcus pneumoniae; conditions: Streptococcus pneumoniae, ATCC 6303; method in brief: as §1
Mus musculus [13] = assay: Effective dose when administered subcutaneously in mice infected with Streptococcus pneumoniae ATCC 6303; conditions: sc; method in brief: as §2
Mus musculus [14] = assay: Effective dose when administered subcutaneously in mice infected with Staphylococcus aureus NCTC-10649M.; conditions: sc; method in brief: as §2
Streptococcus pneumoniae [15] = assay: In vitro antibacterial activity against Streptococcus pneumoniae 5979; method in brief: as §1

MIC (Staphylococcus aureus [1]; Staphylococcus aureus) | MIC (Haemophilus influenzae) | MIC (Streptococcus pneumoniae [2]) | MIC (Streptococcus pneumoniae [3]) | MIC (Streptococcus pyogenes [4]) | MIC (Streptococcus pneumoniae [6]) | MIC (Staphylococcus aureus [7]) | MIC (Staphylococcus aureus [8]) | MIC [9] | MIC (Streptococcus pyogenes [10]; Streptococcus pyogenes) | MIC (Streptococcus pneumoniae [12]) | MIC (Streptococcus pneumoniae [15]) | MIC (Staphylococcus aureus [1]) | MIC (Streptococcus pyogenes [10]) | SMILES | ED50 (Mus musculus [5]) | ED50 (Mus musculus [11]) | ED50 (Mus musculus [13]) | ED50 (Mus musculus [14])
0.39 µg/mL (≈ 0.542 µM) | 16 µg/mL (≈ 22.3 µM) | 32 µg/mL (≈ 44.5 µM) | 1 µg/mL (≈ 1.39 µM) | 25 µg/mL (≈ 34.8 µM) | 0.125 µg/mL (≈ 0.174 µM) | 0.39 µg/mL (≈ 0.542 µM) | 0.39 µg/mL (≈ 0.542 µM) | 50 µg/mL (≈ 69.6 µM) | 0.39 µg/mL (≈ 0.542 µM) | 0.125 µg/mL (≈ 0.174 µM) |  |  |  | CC[C@H]1OC(=O)/C(C)=C/[C@H](C)[C@@H](O[C@@H]2O[C@H](C)C[C@H](N(C)C)[C@H]2O)[C@@](C)(OC)C[C@@H](C)C(=O)[C@H](C)[C@H]2N(CCc3ccc(F)cc3)C(=O)O[C@]12C | > 100 mg/kg/day | > 40 mg/kg/day |  | 
0.2 µg/mL (≈ 0.256 µM) | 64 µg/mL (≈ 81.9 µM) | 8 µg/mL (≈ 10.2 µM) | 2 µg/mL (≈ 2.56 µM) | 3.1 µg/mL (≈ 3.97 µM) |  | 0.39 µg/mL (≈ 0.499 µM) |  | 25 µg/mL (≈ 32 µM) | 0.39 µg/mL (≈ 0.499 µM) | 0.03 µg/mL (≈ 0.0384 µM) |  |  |  | CC[C@H]1OC(=O)/C(C)=C/[C@H](C)[C@@H](O[C@@H]2O[C@H](C)C[C@H](N(C)C)[C@H]2O)[C@@](C)(OC)C[C@@H](C)C(=O)[C@H](C)[C@H]2N(CCCOc3ccc4ccccc4c3)C(=O)O[C@]12C |  |  |  | 
0.1 µg/mL (≈ 0.134 µM) | 16 µg/mL (≈ 21.5 µM) | 64 µg/mL (≈ 85.8 µM) | 1 µg/mL (≈ 1.34 µM) | 25 µg/mL (≈ 33.5 µM) | 0.06 µg/mL (≈ 0.0804 µM) | 0.1 µg/mL (≈ 0.134 µM) | 0.1 µg/mL (≈ 0.134 µM) | 50 µg/mL (≈ 67 µM) | 0.1 µg/mL (≈ 0.134 µM) | 0.06 µg/mL (≈ 0.0804 µM) |  |  |  | CC[C@H]1OC(=O)/C(C)=C/[C@H](C)[C@@H](O[C@@H]2O[C@H](C)C[C@H](N(C)C)[C@H]2O)[C@@](C)(OC)C[C@@H](C)C(=O)[C@H](C)[C@H]2N(CCc3ccc([N+](=O)[O-])cc3)C(=O)O[C@]12C | 50.1 mg/kg/day | > 20 mg/kg/day | > 8 mg/kg/day | > 40 mg/kg/day
0.39 µg/mL (≈ 0.552 µM) | 16 µg/mL (≈ 22.6 µM) | 32 µg/mL (≈ 45.3 µM) | 0.5 µg/mL (≈ 0.707 µM) | 25 µg/mL (≈ 35.4 µM) |  | 0.39 µg/mL (≈ 0.552 µM) |  | 50 µg/mL (≈ 70.7 µM) | 0.2 µg/mL (≈ 0.283 µM) | 0.125 µg/mL (≈ 0.177 µM) |  |  |  | CC[C@H]1OC(=O)/C(C)=C/[C@H](C)[C@@H](O[C@@H]2O[C@H](C)C[C@H](N(C)C)[C@H]2O)[C@@](C)(OC)C[C@@H](C)C(=O)[C@H](C)[C@H]2N(CCc3cccs3)C(=O)O[C@]12C |  |  |  | 
0.78 µg/mL (≈ 1.25 µM) | 16 µg/mL (≈ 25.7 µM) |  | 1 µg/mL (≈ 1.61 µM) |  | 0.25 µg/mL (≈ 0.402 µM) | 0.78 µg/mL (≈ 1.25 µM) | 0.05 µg/mL (≈ 0.0804 µM) |  | 0.2 µg/mL (≈ 0.322 µM) | 0.25 µg/mL (≈ 0.402 µM) |  |  |  | CC[C@H]1OC(=O)/C(C)=C/[C@H](C)[C@@H](O[C@@H]2O[C@H](C)C[C@H](N(C)C)[C@H]2O)[C@@](C)(OC)C[C@@H](C)C2=NCCN3C(=O)O[C@@]1(C)[C@H]3[C@H]2C | 66.1 mg/kg/day | 8 mg/kg/day | 7.5 mg/kg/day | > 40 mg/kg/day
0.39 µg/mL (≈ 0.507 µM) | 32 µg/mL (≈ 41.6 µM) | 16 µg/mL (≈ 20.8 µM) | 1 µg/mL (≈ 1.3 µM) | 6.2 µg/mL (≈ 8.06 µM) |  | 0.78 µg/mL (≈ 1.01 µM) |  | 25 µg/mL (≈ 32.5 µM) | 0.78 µg/mL (≈ 1.01 µM) | 0.125 µg/mL (≈ 0.163 µM) |  |  |  | CC[C@H]1OC(=O)/C(C)=C/[C@H](C)[C@@H](O[C@@H]2O[C@H](C)C[C@H](N(C)C)[C@H]2O)[C@@](C)(OC)C[C@@H](C)C(=O)[C@H](C)[C@H]2N(CCc3cccc(C(F)(F)F)c3)C(=O)O[C@]12C |  |  |  | 
0.39 µg/mL (≈ 0.507 µM) | 32 µg/mL (≈ 41.6 µM) | 8 µg/mL (≈ 10.4 µM) | 2 µg/mL (≈ 2.6 µM) | 6.2 µg/mL (≈ 8.05 µM) | 0.12 µg/mL (≈ 0.156 µM) | 0.39 µg/mL (≈ 0.507 µM) | 0.39 µg/mL (≈ 0.507 µM) | 12.5 µg/mL (≈ 16.2 µM) | 0.2 µg/mL (≈ 0.26 µM) | 0.12 µg/mL (≈ 0.156 µM) |  |  |  | CC[C@H]1OC(=O)/C(C)=C/[C@H](C)[C@@H](O[C@@H]2O[C@H](C)C[C@H](N(C)C)[C@H]2O)[C@@](C)(OC)C[C@@H](C)C(=O)[C@H](C)[C@H]2N(CCc3ccc(Cl)c(Cl)c3)C(=O)O[C@]12C | > 100 mg/kg/day | > 40 mg/kg/day | > 16 mg/kg/day | > 40 mg/kg/day
0.39 µg/mL (≈ 0.5 µM) | 16 µg/mL (≈ 20.5 µM) | 16 µg/mL (≈ 20.5 µM) | 1 µg/mL (≈ 1.28 µM) | 6.2 µg/mL (≈ 7.95 µM) | 0.125 µg/mL (≈ 0.16 µM) | 0.39 µg/mL (≈ 0.5 µM) | 0.39 µg/mL (≈ 0.5 µM) | 25 µg/mL (≈ 32.1 µM) | 0.39 µg/mL (≈ 0.5 µM) | 0.125 µg/mL (≈ 0.16 µM) |  |  |  | CC[C@H]1OC(=O)/C(C)=C/[C@H](C)[C@@H](O[C@@H]2O[C@H](C)C[C@H](N(C)C)[C@H]2O)[C@@](C)(OC)C[C@@H](C)C(=O)[C@H](C)[C@H]2N(CCc3ccc(Br)cc3)C(=O)O[C@]12C | > 100 mg/kg/day | > 100 mg/kg/day |  | 
0.39 µg/mL (≈ 0.556 µM) | 32 µg/mL (≈ 45.7 µM) |  | 1 µg/mL (≈ 1.43 µM) | 25 µg/mL (≈ 35.7 µM) |  | 0.1 µg/mL (≈ 0.143 µM) |  | 50 µg/mL (≈ 71.3 µM) | 0.01 µg/mL (≈ 0.0143 µM) | 0.03 µg/mL (≈ 0.0428 µM) | 64 µg/mL (≈ 91.3 µM) |  |  | CC[C@H]1OC(=O)/C(C)=C/[C@H](C)[C@@H](O[C@@H]2O[C@H](C)C[C@H](N(C)C)[C@H]2O)[C@@](C)(OC)C[C@@H](C)C(=O)[C@H](C)[C@H]2N(CCc3ccccc3)C(=O)O[C@]12C |  |  |  | 
0.39 µg/mL (≈ 0.534 µM) | 16 µg/mL (≈ 21.9 µM) | 64 µg/mL (≈ 87.6 µM) | 2 µg/mL (≈ 2.74 µM) | 25 µg/mL (≈ 34.2 µM) | 0.25 µg/mL (≈ 0.342 µM) | 0.39 µg/mL (≈ 0.534 µM) | 0.39 µg/mL (≈ 0.534 µM) |  | 0.39 µg/mL (≈ 0.534 µM) | 0.25 µg/mL (≈ 0.342 µM) |  |  |  | CC[C@H]1OC(=O)/C(C)=C/[C@H](C)[C@@H](O[C@@H]2O[C@H](C)C[C@H](N(C)C)[C@H]2O)[C@@](C)(OC)C[C@@H](C)C(=O)[C@H](C)[C@H]2N(CCc3cccc(OC)c3)C(=O)O[C@]12C | > 100 mg/kg/day | > 100 mg/kg/day |  | 
 |  |  | 0.5 µg/mL (≈ 0.838 µM) |  | 0.25 µg/mL (≈ 0.419 µM) | 0.78 µg/mL (≈ 1.31 µM) | 1.56 µg/mL (≈ 2.61 µM) |  |  | 0.25 µg/mL (≈ 0.419 µM) |  | 1.56 µg/mL (≈ 2.61 µM) | 0.2 µg/mL (≈ 0.335 µM) | CC[C@H]1OC(=O)/C(C)=C/[C@H](C)[C@@H](O[C@@H]2O[C@H](C)C[C@H](N(C)C)[C@H]2O)[C@@](C)(OC)C[C@@H](C)C(=O)[C@H](C)[C@H]2NC(=O)O[C@@]21C (stereo in doubt; 6) | 35.8 mg/kg/day | > 40 mg/kg/day |  | 

SMILES | MIC (Staphylococcus aureus [1]; Staphylococcus aureus) | MIC (Haemophilus influenzae) | MIC (Streptococcus pneumoniae [2]) | MIC (Streptococcus pneumoniae [3]) | MIC (Streptococcus pyogenes [4]) | MIC (Streptococcus pneumoniae [6]) | MIC (Staphylococcus aureus [7]) | MIC (Staphylococcus aureus [8]) | MIC [9] | MIC (Streptococcus pyogenes [10]; Streptococcus pyogenes) | MIC (Streptococcus pneumoniae [12]) | MIC (Streptococcus pneumoniae [15]) | MIC (Staphylococcus aureus [1]) | MIC (Streptococcus pyogenes [10]) | ED50 (Mus musculus [5]) | ED50 (Mus musculus [11]) | ED50 (Mus musculus [13]) | ED50 (Mus musculus [14])
CC[C@H]1OC(=O)[C@H](C)[C@@H](O[C@H]2C[C@@](C)(OC)[C@@H](O)[C@H](C)O2)[C@H](C)[C@@H](O[C@@H]2O[C@H](C)C[C@H](N(C)C)[C@H]2O)[C@](C)(OC)C[C@@H](C)C(=O)[C@H](C)[C@@H](O)[C@]1(C)O [CLARITHROMYCIN] |  |  |  |  |  | 0.004 µg/mL (≈ 0.00535 µM) |  | 0.03 µg/mL (≈ 0.0401 µM) |  |  |  |  |  |  |  |  |  | 
